Assay [1] has as its system Panel leukemia (Carcinoma cell lines). The assay is described as follows: Inhibitory activity against leukemia cell line. In kind it is functional, cell-based. The settings on record: Homo sapiens, Panel leukemia (Carcinoma cell lines).
For another assay, the system named is Colon cell. The experiment in a line: Inhibitory activity against Colon cell line. In kind it is functional, cell-based. The settings on record: Homo sapiens, Colon cell.
The subject of the next assay is Ovarian carcinoma cell. The experiment in a line: Inhibitory activity against ovarian cell line. The format is functional, cell-based. The following applies: Homo sapiens, Ovarian carcinoma cell.
Another assay deals with Melanoma cell. The experiment in a line: Inhibitory activity against melanoma cell line. The format is functional, cell-based. The following applies: for IC50: Homo sapiens, Melanoma cell.
For assay [2], the system named is NCI-60 human tumor cell line panel (Homo sapiens). The experiment in a line: Mean averaged concentration for total growth inhibition, which signifies cytostatic effect.
The test system of a further assay is Renal cell. The experiment in a line: Inhibitory activity against renal cell line. The format is functional, cell-based. The settings on record: for IC50: Homo sapiens, Renal cell.
Assay [3] relates to non-small-cell lung cancer cell lines (Homo sapiens). The experiment in a line: Inhibitory activity against non-small-cell lung cancer cell lines. The following applies: Homo sapiens.
The subject of assay [4] is NCI-60 human tumor cell line panel (Homo sapiens). The experiment in a line: Mean concentration causing inhibition of cell growth in the NCI-60 human tumor cell line panel.
For the next assay, the system named is CNS cell. The experiment in a line: Inhibitory activity against CNS cell line. The format is functional, cell-based. The settings on record: for IC50: Homo sapiens, CNS cell.
A further assay has as its system 3Y1 cell line. The experiment in a line: Cytotoxicity in 3Y1 cells. Also noted: unit not given here. In kind it is functional, Rattus norvegicus. Summed up: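 Rat normal fibroblast 3Y1 cells grown in Dulbecco's modified MEM with 10% fetal calf serum, 5% CO2, humidified. Exponentially growing cells exposed to compounds for 24 h. Relative cell number = cell number at 24 h per initial cell number at 0 h × 100; DNA content distribution read by laser scanning cytometry.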

A further assay has as its system Prostate cell. The experiment in a line: Inhibitory activity against prostate cell line. In kind it is functional, cell-based. The settings on record: Homo sapiens, Prostate cell.
The test system of a further assay is Breast carcinoma cell. The experiment in a line: Inhibitory activity against breast cell line. In kind it is functional, cell-based. The following applies: for IC50: Homo sapiens, Breast carcinoma cell.
Assay [5] deals with NCI-60 human tumor cell line panel (Homo sapiens). The experiment in a line: Cytostatic effect in NCI-60 human tumor cell lines. Also noted: unit not given here.

The values that follow come from ChEMBL document CHEMBL1132918, “Synthesis and evaluation of tryprostatin B and demethoxyfumitremorgin C analogues” (J Med Chem, 2000).

A value given as a limit tells only on which side of the number the result lay.

In general, IC50 refers to the concentration that inhibits the measured activity by half. Usually GI50 stands for the concentration at which growth is held to half of that of the control. Turning to `COc1cc(CN2C(=O)[C@@H]3CCCN3C(=O)[C@@H]2Cc2c[nH]c3ccccc23)cc(OC)c1O`, the IC50 in assay [1] is 64.6 µM; in the assay with Colon cell, 87.1 µM; in the assay on Ovarian carcinoma cell it was over 100 µM; in the assay with Melanoma cell, 95.5 µM; with Renal cell, over 100 µM; in [3], 87.1 µM. Further, the IC50 was over 100 µM in the assay with CNS cell, over 100 µM in the assay with Prostate cell and 95.5 µM in the assay with Breast carcinoma cell. The molecule also came in with a TGI in [2] of over -4. Besides, halving of growth in assay [4] (Homo sapiens, NCI-60 panel) (GI50) required 91.2 µM. In the assay on 3Y1 cell line, this molecule displayed an LC50 of over -4.
Turning to `COc1cc([C@@H]2c3[nH]c4ccccc4c3C[C@H]3C(=O)NCC(=O)N23)cc(OC)c1OC` (relative stereo), the 50% inhibitory concentration (IC50) in assay [1] is 2.29 µM; with Colon cell, 4.37 µM; in the assay on Ovarian carcinoma cell, 5.89 µM; in the assay with Melanoma cell, 6.76 µM; in the assay on Renal cell, 13.8 µM; in [3], 7.59 µM. In addition, the values for the IC50 in the assay on CNS cell, in the assay with Prostate cell and with Breast carcinoma cell were 3.72 µM, 5.5 µM and 6.31 µM, respectively. The TGI in [5] is -4.26. Moreover, in assay [4] (Homo sapiens, NCI-60 panel), the GI50 is 5.89 µM. In the assay on 3Y1 cell line, this molecule showed an LC50 of -4.04.
For the molecule `COc1cc([C@H]2c3[nH]c4ccccc4c3C[C@H]3C(=O)N4CCC[C@H]4C(=O)N23)cc(OC)c1O`, the IC50 in assay [1] was 100 µM; in the assay with Colon cell it was 89.1 µM; in the assay with Ovarian carcinoma cell, 39.8 µM; in the assay on Melanoma cell, 55 µM; with Renal cell it was 44.7 µM; in assay [3], 40.7 µM. In addition, the IC50 in the assay on CNS cell is 33.1 µM; in the assay with Prostate cell, 66.1 µM; with Breast carcinoma cell, 46.8 µM. In addition, the TGI in assay [5] is reported as over -4.03. This molecule gave a GI50 in [4] (Homo sapiens, NCI-60 panel) of 53.7 µM. The LC50 in the assay on 3Y1 cell line is listed as over -4.
As to `CC(C)=C[C@H]1c2[nH]c3ccccc3c2C[C@H]2C(=O)N3CCC[C@H]3C(=O)N21` (stereo in doubt; 3) [DEMETHOXYFUMITREMORGIN C], the IC50 in [1] is 34.7 µM; with Colon cell, 53.7 µM; in the assay on Ovarian carcinoma cell, 70.8 µM; in [3], 52.5 µM; in the assay on Prostate cell, 50.1 µM. Moreover, the “Log IC50” value is recorded as -4.32 in the assay on Melanoma cell (melanoma cell), -4.61 in the assay on Renal cell (renal cell), -4.36 in the assay with CNS cell (cns cell) and -4.43 in the assay on Breast carcinoma cell (breast carcinoma cell). Further, the TGI in [5] is -4.02. In assay [4], this molecule showed a GI50 of 43.7 µM. In the assay on 3Y1 cell line, this molecule returned an LC50 of over -4.
